Each structure is given as a SMILES string. ≈ marks a conversion by molar mass, not a printed value. Calls of active or inactive are those of the source.

For the first test, the system named is Bacillus subtilis. The experiment in a line: Inhibition of FtsZ in Bacillus subtilis ATCC 9372 assessed as decrease in cell division by measuring lowest compound concentration at which bacterial filamentation is observed after 5 hrs by phase-contrast light microscopy.
Details: not given
The procedure, abridged: (§1)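 Cell division inhibition scored by cell morphology under phase-contrast light microscopy. B. subtilis ATCC9372, E. coli ATCC25922 and S. aureus ATCC25923 were exposed to compound. The lowest concentration giving filamentation (B. subtilis, E. coli) or ballooning (S. aureus) was recorded as the cell division inhibitory concentration.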
For the compound `NC(=O)c1c(F)ccc(OCCCCCCn2cnc3cc([N+](=O)[O-])ccc32)c1F`, the INH came out at 64 µg/mL.

The next test relates to Pseudomonas aeruginosa. Briefly: Antibacterial activity against Pseudomonas aeruginosa ATCC 27853 after 24 hrs by broth microdilution method. The note with it: ATCC 27853, 24 h. The format is functional. The procedure, abridged:
(§2)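 MIC by standard broth microdilution per NCCLS guidance. Strain panel: B. subtilis ATCC9372 and S. aureus ATCC25923 as standard susceptible strains, S. aureus ATCC29213 as […], S. pyogenes PS as penicillin-susceptible, S. pneumoniae ATCC49619 as standard susceptible, alongside Gram-negative strains.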
With `NC(=O)c1c(F)ccc(OCCn2cnc3ccccc32)c1F`, the MIC (in general, the smallest concentration in the dilution series that meets the test's criterion for growth inhibition) worked out at 1020 µg/mL (≈ 3230 µM).

`NC(=O)c1c(F)ccc(OCCCCCCn2cnc3cc([N+](=O)[O-])ccc32)c1F` had an MIC of 512 µg/mL (≈ 1220 µM).

`NC(=O)c1c(F)ccc(OCCCCn2cnc3ccccc32)c1F` returned an MIC of 512 µg/mL (≈ 1480 µM).

Compound `NC(=O)c1c(F)ccc(OCCCCCn2cnc3ccccc32)c1F` returned an MIC of 512 µg/mL (≈ 1420 µM).

A further test deals with Bacillus subtilis. The experiment in a line: Antibacterial activity against Bacillus subtilis ATCC 9372 after 24 hrs by broth microdilution method. The format is functional. The following applies: ATCC 9372, 24 h. Put shortly: as §2
With `NC(=O)c1c(F)ccc(OCCn2cnc3ccccc32)c1F`, the MIC is 1020 µg/mL (≈ 3230 µM).

Take `NC(=O)c1c(F)ccc(OCCCCCCn2cnc3cc([N+](=O)[O-])ccc32)c1F`: the MIC was found to be 1020 µg/mL (≈ 2450 µM).

With `NC(=O)c1c(F)ccc(OCCCCn2cnc3ccccc32)c1F`, the MIC was 512 µg/mL (≈ 1480 µM).

`NC(=O)c1c(F)ccc(OCCCCCn2cnc3ccccc32)c1F`: 512 µg/mL (≈ 1420 µM) was the least that counted as inhibitory (MIC).

A further test concerns Streptococcus pneumoniae. The experiment in a line: Antibacterial activity against Streptococcus pneumoniae ATCC 49619 after 24 hrs by broth microdilution method. The format is functional. The note with it: ATCC 49619, 24 h. The procedure, abridged: as §2
On to `NC(=O)c1c(F)ccc(OCCn2cnc3ccccc32)c1F`, for which the MIC worked out at 512 µg/mL (≈ 1610 µM).

In the case of `NC(=O)c1c(F)ccc(OCCCCCCn2cnc3cc([N+](=O)[O-])ccc32)c1F`, the lowest concentration to inhibit growth (MIC) was 256 µg/mL (≈ 612 µM).

In turn, `NC(=O)c1c(F)ccc(OCCCCn2cnc3ccccc32)c1F` displayed an MIC of 512 µg/mL (≈ 1480 µM).

As to `NC(=O)c1c(F)ccc(OCCCCCn2cnc3ccccc32)c1F`, 512 µg/mL (≈ 1420 µM) was the least that counted as inhibitory (MIC).

Another test deals with Escherichia coli ATCC 25922. The experiment in a line: Inhibition of FtsZ in Escherichia coli ATCC 25922 assessed as decrease in cell division by measuring lowest compound concentration at which bacterial filamentation is observed after 5 hrs by phase-contrast light microscopy.
Details: not given
Put shortly: as §1
With `NC(=O)c1c(F)ccc(OCCn2cnc3ccccc32)c1F`, the INH worked out at 256 µg/mL.

As to `NC(=O)c1c(F)ccc(OCCCCCCn2cnc3cc([N+](=O)[O-])ccc32)c1F`, the INH is 256 µg/mL.

`NC(=O)c1c(F)ccc(OCCCCn2cnc3ccccc32)c1F`: the INH came to 512 µg/mL.

Turning to `NC(=O)c1c(F)ccc(OCCCCCn2cnc3ccccc32)c1F`, the INH was 512 µg/mL.

The subject of the next test is Staphylococcus aureus. The experiment in a line: Antibacterial activity against Staphylococcus aureus ATCC 29213 after 24 hrs by broth microdilution method. The format is functional. The following applies: ATCC 29213, 24 h. Put shortly:
as §2
In general terms: In broth dilution the organism is exposed to a series of concentrations in liquid medium.
Regarding `NC(=O)c1c(F)ccc(OCCn2cnc3ccccc32)c1F`, the MIC turned out to be 512 µg/mL (≈ 1610 µM).

For `NC(=O)c1c(F)ccc(OCCCCCCn2cnc3cc([N+](=O)[O-])ccc32)c1F`, the MIC is 512 µg/mL (≈ 1220 µM).

With `NC(=O)c1c(F)ccc(OCCCCn2cnc3ccccc32)c1F`, 512 µg/mL (≈ 1480 µM) was the least that counted as inhibitory (MIC).

Consider `NC(=O)c1c(F)ccc(OCCCCCn2cnc3ccccc32)c1F`, for which the MIC was determined as 512 µg/mL (≈ 1420 µM).

Another test has as its system Bacillus subtilis. Briefly: Inhibition of FtsZ in Bacillus subtilis ATCC 9372 assessed as decrease in cell division by measuring cell morphology at 2048 to 4096 ug/ml after 5 hrs by phase-contrast light microscopy.
Details: not given
For `NC(=O)c1c(F)ccc(OCCn2cnc3ccccc32)c1F`, the inhibition result is “inactive”.

Turning to `NC(=O)c1c(F)ccc(OCCCCn2cnc3ccccc32)c1F`, the inhibition entry is “inactive”.

As to `NC(=O)c1c(F)ccc(OCCCCCn2cnc3ccccc32)c1F`, the inhibition result is “inactive”.

The subject of another test is Streptococcus pyogenes. The experiment in a line: Antibacterial activity against penicillin-susceptible Streptococcus pyogenes after 24 hrs by broth microdilution method. The format is functional.
Details: not given
The procedure, abridged:
as §2
`NC(=O)c1c(F)ccc(OCCn2cnc3ccccc32)c1F` returned a minimum inhibitory concentration (MIC) of 1020 µg/mL (≈ 3230 µM).

Turning to `NC(=O)c1c(F)ccc(OCCCCCCn2cnc3cc([N+](=O)[O-])ccc32)c1F`, the minimal inhibitory concentration (MIC) was 512 µg/mL (≈ 1220 µM).

Regarding `NC(=O)c1c(F)ccc(OCCCCn2cnc3ccccc32)c1F`, the minimum inhibitory concentration (MIC) stood at 1020 µg/mL (≈ 2970 µM).

`NC(=O)c1c(F)ccc(OCCCCCn2cnc3ccccc32)c1F` registered an MIC of 1020 µg/mL (≈ 2850 µM).

Another test concerns Escherichia coli. Briefly: Antibacterial activity against Escherichia coli ATCC 25922 after 24 hrs by broth microdilution method. The format is functional. The note with it: ATCC 25922, 24 h. The procedure, abridged:
as §2
For `NC(=O)c1c(F)ccc(OCCn2cnc3ccccc32)c1F`, the MIC turned out to be 512 µg/mL (≈ 1610 µM).

`NC(=O)c1c(F)ccc(OCCCCCCn2cnc3cc([N+](=O)[O-])ccc32)c1F` came in with an MIC of 512 µg/mL (≈ 1220 µM).

`NC(=O)c1c(F)ccc(OCCCCn2cnc3ccccc32)c1F`: the MIC came out at 1020 µg/mL (≈ 2970 µM).

With `NC(=O)c1c(F)ccc(OCCCCCn2cnc3ccccc32)c1F`, the MIC turned out to be 1020 µg/mL (≈ 2850 µM).

For the next test, the system named is Staphylococcus aureus. Briefly: Antibacterial activity against penicillin-resistant Staphylococcus aureus clinical isolate after 24 hrs by broth microdilution method. The format is functional.
Details: not given
The compound `NC(=O)c1c(F)ccc(OCCn2cnc3ccccc32)c1F` registered a minimal inhibitory concentration (MIC) of 1020 µg/mL (≈ 3230 µM).

The compound `NC(=O)c1c(F)ccc(OCCCCCCn2cnc3cc([N+](=O)[O-])ccc32)c1F` gave an MIC of 1020 µg/mL (≈ 2450 µM).

`NC(=O)c1c(F)ccc(OCCCCn2cnc3ccccc32)c1F` gave an MIC of 1020 µg/mL (≈ 2970 µM).

`NC(=O)c1c(F)ccc(OCCCCCn2cnc3ccccc32)c1F` came in with an MIC of 512 µg/mL (≈ 1420 µM).

For a further test, the system named is Staphylococcus aureus. The experiment in a line: Antibacterial activity against Staphylococcus aureus ATCC 25923 after 24 hrs by broth microdilution method. The note with it: ATCC 25923, 24 h. The format is functional. Put shortly: as §2
Consider `NC(=O)c1c(F)ccc(OCCn2cnc3ccccc32)c1F`, for which inhibition of growth (MIC) required 1020 µg/mL (≈ 3230 µM).

Consider `NC(=O)c1c(F)ccc(OCCCCCCn2cnc3cc([N+](=O)[O-])ccc32)c1F`, for which inhibition of growth (MIC) required 1020 µg/mL (≈ 2450 µM).

As to `NC(=O)c1c(F)ccc(OCCCCn2cnc3ccccc32)c1F`, the MIC was determined as 1020 µg/mL (≈ 2970 µM).

`NC(=O)c1c(F)ccc(OCCCCCn2cnc3ccccc32)c1F`: it took 512 µg/mL (≈ 1420 µM) to inhibit growth (MIC).

In a further test the target is T1, Cell division protein FtsZ (Staphylococcus aureus) (UniProt P0A031).
T1 sequence (whole entry): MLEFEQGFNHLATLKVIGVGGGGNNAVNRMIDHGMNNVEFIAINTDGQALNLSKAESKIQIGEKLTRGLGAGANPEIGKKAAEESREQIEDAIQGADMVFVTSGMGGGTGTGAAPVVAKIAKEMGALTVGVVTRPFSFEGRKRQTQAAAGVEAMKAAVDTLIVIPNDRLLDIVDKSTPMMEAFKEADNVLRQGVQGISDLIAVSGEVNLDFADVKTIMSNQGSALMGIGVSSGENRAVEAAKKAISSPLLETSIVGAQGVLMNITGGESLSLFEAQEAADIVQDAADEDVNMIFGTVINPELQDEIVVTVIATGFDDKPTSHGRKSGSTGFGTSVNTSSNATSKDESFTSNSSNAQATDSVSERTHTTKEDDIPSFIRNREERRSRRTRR
Briefly: Inhibition of FtsZ in Staphylococcus aureus ATCC 25923 assessed as decrease in cell division by measuring cell morphology at 2048 to 4096 ug/ml after 5 hrs by phase-contrast light microscopy.
Details: not given
Regarding `NC(=O)c1c(F)ccc(OCCn2cnc3ccccc32)c1F`, the inhibition result is “inactive”.

Consider `NC(=O)c1c(F)ccc(OCCCCCCn2cnc3cc([N+](=O)[O-])ccc32)c1F`, for which the inhibition result was “inactive”.

Turning to `NC(=O)c1c(F)ccc(OCCCCn2cnc3ccccc32)c1F`, the inhibition result was “inactive”.

For the compound `NC(=O)c1c(F)ccc(OCCCCCn2cnc3ccccc32)c1F`, the inhibition entry is “inactive”.

Source of the values: ChEMBL document CHEMBL4002610, “Design, synthesis and biological activity evaluation of novel 2,6-difluorobenzamide derivatives through FtsZ inhibition” (2017).
